Data: ChEMBL document CHEMBL4680297, “Design, synthesis, and evaluation of substrate - analogue inhibitors of Trypanosoma cruzi ribose 5-phosphate isomerase type B” (Bioorg Med Chem Lett, 2021)
Calls of active or inactive are those of the source. The calls are words filed in the database; no cut-off is given here.

Columns and labels:
[1] = Inhibition of Trypanosoma cruzi Ribose 5-phosphate isomerase type B expressed in Escherichia coli BL21 codon plus (DE3) using ribose 5-phosphate as substrate
[2] = tested on: Trypanosoma cruzi; experiment: Trypanocidal activity against Trypanosoma cruzi trypomastigotes expressing beta galactosidase infected in NIH/3T3 cells assessed as parasite growth inhibition by reporter assay; type: functional, organism-based; details: NIH3T3
In short: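 Tulahuen strain expressing β-galactosidase. Trypomastigotes added to NIH-3T3 fibroblasts together with compound, up to 50 μM, covering infection and intracellular amastigote growth. β-Galactosidase activity taken as parasite viability. IC50 from dose-response fits, in triplicate. Amphotericin B positive control.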

[3] = Competitive inhibition of recombinant poly-His-tagged Trypanosoma cruzi Ribose 5-phosphate isomerase type B expressed in Escherichia coli BL21 codon plus (DE3) using ribose 5-phosphate as substrate
In short: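 Coupled spectrophotometric RPI assay, with T. cruzi ribulose 5-phosphate epimerase (TcRPE-1) as the first coupling enzyme. Inhibitor was tested at 0, 10, 20, 40, 60 and 80 μM, each at R5P 0.4, 0.8 and 2 mM. Ki came from Dixon plots (1/V vs [inhibitor]), as the X-axis intersection of the three lines. Inhibition type was assigned from [R5P]/V vs [inhibitor] plots (Cornish-Bowden). Mean of four independent experiments.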

[4] = tested on: Trypanosoma cruzi; experiment: Inhibition of Trypanosoma cruzi Ribose 5-phosphate isomerase type B assessed as residual activity at 0.2 mM using ribose 5-phosphate as substrate relative to control
In short: (§1)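 TcRPI-B activity on R5P, measured by coupled enzyme assay (TcRPE-1 first coupling enzyme), with compound at 0.2, 0.5, 1.0 or 2.0 mM, as % of control activity. Mean of three independent determinations ± SEM.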

[5] = tested on: Trypanosoma cruzi; experiment: Inhibition of Trypanosoma cruzi Ribose 5-phosphate isomerase type B assessed as residual activity at 0.5 mM using ribose 5-phosphate as substrate relative to control; in short: as §1
[6] = tested on: Trypanosoma cruzi; experiment: Inhibition of Trypanosoma cruzi Ribose 5-phosphate isomerase type B assessed as residual activity at 1 mM using ribose 5-phosphate as substrate relative to control; in short: as §1
[7] = tested on: Trypanosoma cruzi; experiment: Inhibition of Trypanosoma cruzi Ribose 5-phosphate isomerase type B assessed as residual activity at 2 mM using ribose 5-phosphate as substrate relative to control; in short: as §1
[8] = tested on: Trypanosoma cruzi; experiment: Inhibition of Trypanosoma cruzi RPE1 assessed as residual activity at 0.2 mM relative to control
In short: (§2)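 TcRPE-1 (first enzyme of the coupled RPI assay) activity measured with compound at 0.2, 0.5, 1.0 or 2.0 mM, as % of uninhibited activity. Mean of three independent determinations ± SEM.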

[9] = tested on: Trypanosoma cruzi; experiment: Inhibition of Trypanosoma cruzi RPE1 assessed as residual activity at 0.5 mM relative to control; in short: as §2
[10] = tested on: Trypanosoma cruzi; experiment: Inhibition of Trypanosoma cruzi RPE1 assessed as residual activity at 1 mM relative to control; in short: as §2
[11] = tested on: Trypanosoma cruzi; experiment: Inhibition of Trypanosoma cruzi RPE1 assessed as residual activity at 2 mM relative to control; in short: as §2
[12] = tested on: NIH3T3; experiment: Cytotoxicity against mouse NIH/3T3 cells; type: cell-based
[13] = tested on: Trypanosoma cruzi; experiment: Trypanocidal activity against Trypanosoma cruzi trypomastigotes expressing beta galactosidase infected in NIH/3T3 cells assessed as parasite growth inhibition at up to 50 uM by reporter assay; details: dose microM <=50
[14] = Competitive inhibition of Trypanosoma cruzi Ribose 5-phosphate isomerase type B using varying levels of ribose 5-phosphate as substrate by Dixon plot analysis
In short: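 Coupled assay with TcRPE-1 as first coupling enzyme. Inhibitor at 0, 10, 20, 40, 60 and 80 μM, R5P at 0.4, 0.8 and 2 mM. Ki taken from the x-axis intersection of Dixon plots (1/V vs [inhibitor]). Inhibition type assigned from parallel [R5P]/V vs [inhibitor] lines (Cornish-Bowden). Mean of four independent experiments.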

[15] = tested on: Trypanosoma cruzi; experiment: Binding affinity to Trypanosoma cruzi Ribose 5-phosphate isomerase type B assessed as covalent bond formation between compound and protein Cys69 residue by trypsin digestion based LC-MS/MS analysis
In short: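 TcRPI-B incubated intact with inhibitor for 30 min, then digested with trypsin to map cysteine modification.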

Row | Structure (SMILES) | Ki [1] | IC50 [2] | Ki [3] | Activity [4] | Activity [5] | Activity [6] | Activity [7] | Activity [8] | Activity [9] | Activity [10] | Activity [11] | Activity [12] | Activity [13] | Ki [14] | Activity [15]
1 | O=C[C@H](O)[C@H](O)[C@H](O)[C@H](O)COP(=O)(O)O | 15000 µM |  |  |  |  |  |  |  |  |  |  |  |  |  | 
2 | C[C@@H]1[C@H](O)[C@@H](C)/C=C/C=C/C=C/C=C/C=C/C=C/C=C/[C@H](O[C@@H]2O[C@H](C)[C@@H](O)[C@H](N)[C@@H]2O)C[C@@H]2O[C@](O)(C[C@@H](O)C[C@@H](O)[C@H](O)CC[C@@H](O)C[C@@H](O)CC(=O)O[C@H]1C)C[C@H](O)[C@H]2C(=O)O [AMPHOTERICIN B] |  | 0.23 µM |  |  |  |  |  |  |  |  |  |  |  |  | 
3 | O=C(NO)[C@H](O)[C@H](O)COP(=O)(O)O |  |  | 1200 µM |  |  |  |  |  |  |  |  |  |  |  | 
4 | O=C(Cc1ccccc1)NCCOP(=O)(O)O |  |  |  | 98.1% | 97.4% | 95.3% | 89.2% | 100% | 91.9% | 87.4% | 85.9% | Non-Toxic | inactive |  | 
5 | O=C(CI)NCCOP(=O)(O)O |  | 17.4 µM |  | 25.2% | 7.5% | 1.2% | 0% | 89.5% | 89.5% | 103% | 57.4% | Non-Toxic |  | 5.5 µM | Active
6 | O=C(CBr)NCCOP(=O)(O)O |  |  |  | 78.5% | 62.7% | 41.3% | 18.3% | 91.1% | 85.8% | 77.3% | 65.1% | Non-Toxic | inactive |  | 
7 | O=C(CF)NCCOP(=O)(O)O |  |  |  |  | 2040% |  |  | 111% | 103% | 93.2% | 83.5% | Non-Toxic | inactive |  | 
8 | O=C(CCl)NCCOP(=O)(O)O |  |  |  | 107% | 105% | 98.5% | 83.7% | 100% | 103% | 95.5% | 82.6% | Non-Toxic |  |  | 
